# Experimental data reported in ChEMBL document CHEMBL1139499, “Nucleotides and pronucleotides of 2,2-bis(hydroxymethyl)methylenecyclopropane analogues of purine nucleosides: synthesis and antiviral activity” (J Med Chem, 2005).
# What was measured:
# Daudi = experiment: Cytotoxic concentration to inhibit replication in daudi cells; assay type: functional; conditions: Homo sapiens
# [1] = Effective concentration required to inhibit varicella zoster virus replication in HFF cells; assay type: functional, cell-based; conditions: Human alphaherpesvirus 3, HFF
# Method in brief: (§1)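 VZV assayed in HFF cells by cytopathic effect (CPE) inhibition or by plaque reduction. Single experiments unless specified otherwise.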
# HFF [2] = experiment: Cytotoxic concentration against towne strain of human cytomegalovirus infected HFF cells of human (visual cytotoxicity); assay type: functional
# Method in brief: (§2)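 Human CMV (Towne and AD169 strains) grown in HFF cell culture; antiviral effect read by plaque reduction or by cytopathic effect (CPE) inhibition. Cytotoxicity measured in HFF cells. Single experiments unless specified otherwise.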
# Human alphaherpesvirus 1 [3] = experiment: Effective concentration required to inhibit herpes simplex virus 1 in BSC-1 cells in ELISA; assay type: functional, organism-based; conditions: Human alphaherpesvirus 1, BSC-1
# Method in brief: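 HSV-1 assayed in BSC-1 cells with ELISA read-out; cytotoxicity in these assays determined in KB cells. Single experiments unless specified otherwise.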
# Human betaherpesvirus 5 [4] = experiment: Effective concentration for antiviral activity against AD169 strain of human cytomegalovirus in plaque reduction assay; assay type: functional, organism-based; method in brief: as §2
# Human alphaherpesvirus 1 [5] = experiment: Effective concentration required to inhibit herpes simplex virus 1 in HFF cells in cytopathic effect (CPE) assay; assay type: functional, organism-based; conditions: Human alphaherpesvirus 1, HFF
# Method in brief: (§3)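 HSV-1 and HSV-2 assayed in HFF cells by cytopathic effect (CPE) inhibition and by plaque reduction. Cytotoxicity measured in HFF cells. Single experiments unless specified otherwise.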
# Human betaherpesvirus 5 [6] = experiment: Effective concentration for antiviral activity against towne strain of human cytomegalovirus in plaque reduction assay; assay type: functional, organism-based; method in brief: as §2
# Hepatitis B virus = experiment: Effective concentration required to inhibit hepatitis B virus replication in 2.2.15 cells in DNA hybridization assay; assay type: functional, organism-based; conditions: HepG2 2.2.15
# Method in brief: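 HBV assayed in 2.2.15 cells by DNA hybridization. CC50 values are those from the EBV/H-1 cytotoxicity determination, run in CEM cells. Single experiments unless specified otherwise.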
# MEF = experiment: Cytotoxic concentration against murine cytomegalovirus infected MEF cells; assay type: functional; conditions: Mus musculus
# [7] = Cytotoxic concentration to inhibit replication in H-1 cells (in CEM cells); assay type: functional; conditions: Homo sapiens, CCRF-CEM
# Method in brief: (§4)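 EBV assayed in H-1 cells by DNA hybridization. Cytotoxicity determined separately in CEM cells. Single experiments unless specified otherwise.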
# HFF [8] = experiment: Cytotoxic concentration against AD169 strain of human cytomegalovirus infected HFF cells of human (by neutral red uptake); assay type: functional
# Human alphaherpesvirus 2 [9] = experiment: Effective concentration required to inhibit herpes simplex virus 2 in HFF cells in cytopathic effect (CPE) assay; assay type: functional, organism-based; conditions: Human alphaherpesvirus 2, HFF; method in brief: as §3
# Human gammaherpesvirus 4 [10] = experiment: Effective concentration required to inhibit Epstein-barr virus replication in H-1 cells in DNA hybridization assay; assay type: functional, organism-based; conditions: human gammaherpesvirus 4, H-1; method in brief: as §4
# Human alphaherpesvirus 1 [11] = experiment: Effective concentration required to inhibit herpes simplex virus 1 in vero cells in plaque reduction assay; assay type: functional, organism-based; conditions: Human alphaherpesvirus 1, Vero
# Method in brief: (§5)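 HSV-1 and HSV-2 assayed in Vero cells by plaque reduction. Single experiments unless specified otherwise.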
# KB (Homo sapiens) = experiment: Cytotoxic concentration required to inhibit KB cells
# Human alphaherpesvirus 2 [12] = experiment: Effective concentration required to inhibit herpes simplex virus 2 in vero cells in plaque reduction assay; assay type: functional, organism-based; conditions: Human alphaherpesvirus 2, Vero; method in brief: as §5
# [13] = Effective concentration required to inhibit varicella zoster virus replication in HFF cells in cytopathic reduction assay; assay type: functional, cell-based; conditions: Human alphaherpesvirus 3, HFF; method in brief: as §1
# Human gammaherpesvirus 4 [14] = experiment: Effective concentration required to inhibit Epstein-barr virus replication in daudi cells in viral capsid immunofluorescence ELISA; assay type: functional, organism-based; conditions: human gammaherpesvirus 4, Daudi
# [15] = Effective concentration required to inhibit varicella zoster virus replication in HFF cells in plaque reduction assay; assay type: functional, cell-based; conditions: Human alphaherpesvirus 3, HFF; method in brief: as §1
# Vero [16] = experiment: Cytotoxic concentration required to inhibit herpes simplex virus 1 infected vero cells; assay type: functional; conditions: Chlorocebus sabaeus
# HFF [17] = experiment: Cytotoxic concentration to inhibit Herpes simplex virus 1 infected HFF cells; assay type: functional; conditions: Homo sapiens; method in brief: as §3
# HFF [18] = experiment: Cytotoxic concentration to inhibit Herpes simplex virus 2 infected HFF cells; assay type: functional; conditions: Homo sapiens; method in brief: as §3
# HFF [19] = experiment: Cytotoxic concentration against AD169 strain of human cytomegalovirus infected HFF cells of human (by cytopathic effect inhibition assay); assay type: functional; method in brief: as §2
# HFF [20] = experiment: Cytotoxic concentration against town strain of human cytomegalovirus infected HFF cells of human (visual cytotoxicity); assay type: functional; method in brief: as §2
# Homo sapiens = species on record: Homo sapiens; experiment: Cytotoxic concentration to inhibit replication in 2.2.15 cells; assay type: functional; conditions: HepG2 2.2.15
# HFF [21] = experiment: Cytotoxic concentration to inhibit herpes simplex virus 2 infected HFF cells; assay type: functional; conditions: Homo sapiens; method in brief: as §3
# HFF [22] = experiment: Cytotoxic concentration to inhibit herpes simplex virus 1 infected HFF cells; assay type: functional; conditions: Homo sapiens; method in brief: as §3
# HFF [23] = experiment: Cytotoxic concentration against towne strain of human cytomegalovirus infected HFF cells of human (visual cytotoxicity); range=100-200; assay type: functional; method in brief: as §2
# Vero [24] = experiment: Cytotoxic concentration required to inhibit herpes simplex virus 2 infected vero cells; assay type: functional; conditions: Chlorocebus sabaeus
# HFF [25] = experiment: Cytotoxic concentration to inhibit replication in HFF cells in cytopathic effect inhibition assay; assay type: functional; conditions: Homo sapiens; method in brief: as §2
Compound,CC50 (Daudi) [µM],EC50 [1] [µM],CC50 (HFF [2]) [µM],EC50 (Human alphaherpesvirus 1 [3]) [µM],EC50 (Human betaherpesvirus 5 [4]) [µM],EC50 (Human alphaherpesvirus 1 [5]) [µM],EC50 (Human betaherpesvirus 5 [6]) [µM],EC50 (Hepatitis B virus) [µM],CC50 (MEF) [µM],CC50 [7] [µM],CC50 (HFF [8]) [µM],EC50 (Human alphaherpesvirus 2 [9]) [µM],EC50 (Human gammaherpesvirus 4 [10]) [µM],EC50 (Human alphaherpesvirus 1 [11]) [µM],CC50 (KB (Homo sapiens)) [µM],EC50 (Human alphaherpesvirus 2 [12]) [µM],EC50 (Human gammaherpesvirus 4 [14]) [µM],CC50 (HFF [19]) [µM],further results
Nc1ncnc2c1ncn2/C=C1/CC1(CO)CO,> 202,> 404,> 100,50,11.7,> 404,2.4,> 10,> 404,> 50,> 404,> 404,> 20,> 50,> 100,> 50,,,
COC(=O)C(C)NP(=O)(OCC1(CO)C/C1=C/n1cnc2c(O)nc(N)nc21)Oc1ccccc1 (stereo not given),> 198,,> 100,> 100,8.1,> 198,3.6,4.1,> 198,35,> 198,> 198,3.4,> 50,> 100,> 50,> 99,,EC50 [13]: 6.3 µM; EC50 [15]: 7.3 µM
Nc1nc(O)c2ncn(/C=C3/CC34COP(=O)(O)OC4)c2n1 (stereo not given),> 150,> 301,> 100,20,6,> 301,20,0.8,> 301,> 100,> 301,242,> 20,16,> 100,22,0.96,,CC50 (Vero [16]): > 100 µM
COC(=O)C(C)NP(=O)(OCC1(CO)C/C1=C/n1cnc2c(N)ncnc21)Oc1ccccc1 (stereo not given),> 102,> 41,32,55,18.4,21.1,3,12.8,,3.8,200,22.1,3,> 40,3.5,> 40,> 102,,CC50 (HFF [17]): 200 µM; CC50 (HFF [18]): 200 µM
Nc1nc(O)c2ncn(/C=C3\CC3(CO)COP(=O)(O)O)c2n1 (stereo not given),> 146,> 291,,> 100,> 291,> 291,> 100,> 20,,> 100,,> 291,> 20,> 50,> 100,> 50,> 146,> 291,CC50 (HFF [20]): > 100 µM
Nc1ccn([C@@H]2CS[C@H](CO)O2)c(=O)n1 [LAMIVUDINE],,,,,,,,0.05,,,,,,,,,,,CC50 (Homo sapiens): > 100 µM
Nc1nc(O)c2ncn(/C=C3\CC34COP(=O)(O)OC4)c2n1 (stereo not given),> 150,> 299,> 100,> 100,> 299,> 299,> 100,> 20,,> 100,,> 299,> 20,> 50,> 100,50,> 150,> 299,
COC(=O)C(C)NP(=O)(OCC1(CO)C/C1=C\n1cnc2c(N)ncnc21)Oc1ccccc1 (stereo not given),> 102,> 205,> 100,> 100,> 205,> 205,> 100,> 20,,> 25,,> 205,> 20,> 30,> 100,> 30,> 102,> 205,
Nc1nc2c(ncn2COC(CO)CO)c(=O)[nH]1 [GANCICLOVIR],,,,,1.6,,2.1,,> 392,,> 392,,5,,,,,,CC50 (HFF [20]): > 100 µM
COC(=O)C(C)NP(=O)(OCC1(CO)C/C1=C\n1cnc2c(O)nc(N)nc21)Oc1ccccc1 (stereo not given),> 198,> 198,> 100,70,> 198,> 198,> 100,> 10,,> 100,,> 198,> 20,> 50,> 100,> 50,> 99,> 198,
Nc1nc(O)c2ncn(/C=C3/CC3(CO)COP(=O)(O)O)c2n1 (stereo not given),> 146,> 291,100,> 100,1.1,9.9,0.25,15,175,62,> 291,23.3,2.3,50,> 100,> 50,> 146,,CC50 (HFF [21]): > 291 µM; CC50 (HFF [22]): > 291 µM
Nc1nc2c(ncn2/C=C2/CC2(CO)CO)c(=O)[nH]1 [FILOCICLOVIR],74,> 380,,> 100,0.49,> 380,0.33,> 10,> 380,> 50,> 380,> 380,,> 50,> 100,> 50,,,CC50 (HFF [23]): 200 µM
Nc1nc2c(ncn2COCCO)c(=O)[nH]1 [ACYCLOVIR],> 222,1.6,,1.5,,0.9,,,,,,6.7,,13.5,> 100,32.3,1.1,,CC50 (Vero [24]): > 200 µM; CC50 (HFF [17]): > 444 µM; CC50 (HFF [18]): > 444 µM; CC50 (HFF [25]): > 444 µM; CC50 (Vero [16]): > 200 µM
